Columns and labels:
[1] = biological target: DNA (cytosine-5)-methyltransferase 1 (Homo sapiens, UniProt P26358); test: Inhibition of human DNMT1 enzyme using polydeoxy-inosine polydeoxy-cytosine DNA as substrate incubated for 15 mins in presence of SAM by TR-FRET assay
[2] = Permeability of the compound in PBS/EtOH buffer (70:30) incubated for 18 hrs by UV plate reader based PAMPA assay; type: ADME; conditions: read-out: permeability
Histone deacetylase 1 = Histone deacetylase 1 (Homo sapiens, UniProt Q13547); test: Inhibition of full length human C-terminal His-tagged/C-terminal Flag-tagged HDAC1 using fluorogenic acetylated peptide as substrate incubated for 30 mins by fluorescence plate reader assay
[3] = biological target: T1, Histone-lysine N-methyltransferase EHMT2 (Homo sapiens, UniProt Q96KQ7); test: Inhibition of human G9a enzyme using histone monomethyl-H3K9 peptide as substrate incubated for 1 hr in presence of SAM by TR-FRET assay
T1 sequence (Q96KQ7 whole entry): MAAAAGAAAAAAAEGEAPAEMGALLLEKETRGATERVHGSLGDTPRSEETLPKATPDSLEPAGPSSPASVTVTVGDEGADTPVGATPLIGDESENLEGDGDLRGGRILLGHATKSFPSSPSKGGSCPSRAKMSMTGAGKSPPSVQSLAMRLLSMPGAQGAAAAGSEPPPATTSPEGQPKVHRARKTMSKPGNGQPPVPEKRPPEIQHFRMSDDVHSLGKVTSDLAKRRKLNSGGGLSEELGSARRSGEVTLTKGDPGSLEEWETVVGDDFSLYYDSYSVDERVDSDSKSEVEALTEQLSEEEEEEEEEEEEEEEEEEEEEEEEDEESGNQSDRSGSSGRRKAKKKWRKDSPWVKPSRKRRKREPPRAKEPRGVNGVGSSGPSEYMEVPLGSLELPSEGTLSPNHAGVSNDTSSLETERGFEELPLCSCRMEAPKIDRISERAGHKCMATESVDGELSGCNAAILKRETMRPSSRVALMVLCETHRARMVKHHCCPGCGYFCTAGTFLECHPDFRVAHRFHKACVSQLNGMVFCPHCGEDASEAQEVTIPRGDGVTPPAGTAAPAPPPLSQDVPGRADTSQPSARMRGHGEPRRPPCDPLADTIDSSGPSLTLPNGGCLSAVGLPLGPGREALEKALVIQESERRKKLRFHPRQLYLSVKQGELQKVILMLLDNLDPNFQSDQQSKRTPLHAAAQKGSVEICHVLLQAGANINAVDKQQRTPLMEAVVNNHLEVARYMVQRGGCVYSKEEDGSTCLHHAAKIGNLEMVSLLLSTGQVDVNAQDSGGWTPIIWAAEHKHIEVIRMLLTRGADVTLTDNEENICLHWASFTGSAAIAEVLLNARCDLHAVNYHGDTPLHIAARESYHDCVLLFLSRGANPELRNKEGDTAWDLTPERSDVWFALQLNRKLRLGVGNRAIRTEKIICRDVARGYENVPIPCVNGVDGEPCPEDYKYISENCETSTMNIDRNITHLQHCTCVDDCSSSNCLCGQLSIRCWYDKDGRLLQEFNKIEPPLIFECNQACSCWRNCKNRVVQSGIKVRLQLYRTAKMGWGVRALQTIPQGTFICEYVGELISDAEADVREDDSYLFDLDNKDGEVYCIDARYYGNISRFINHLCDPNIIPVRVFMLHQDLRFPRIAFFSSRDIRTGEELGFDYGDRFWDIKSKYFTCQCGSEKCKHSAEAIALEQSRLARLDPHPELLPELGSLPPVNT

MM1.S = test: Antiproliferative activity against human MM1.S cells assessed as inhibition of cell proliferation measured up to 72 hrs by CellTiter96 Aqueous one reagent based assay; type: functional
THLE-2 = test: Cytotoxicity against human THLE-2 cells assessed as decrease in cell viability measured after 72 hrs by Vialight-plus cell proliferation assay; type: cell-based; conditions: thle-2, 72 h
Outline: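 Human THLE-2 cells exposed to compound for 72 h. Cytotoxicity reported as LC50 and pLC50, averaged from at least two independent experiments on different days.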

[4] = biological target: T2, Protein deacetylase HDAC6 (Homo sapiens, UniProt Q9UBN7); test: Inhibition of full length human N-terminal GST-tagged HDAC6 using fluorogenic acetylated peptide as substrate incubated for 30 mins by fluorescence plate reader assay
T2 sequence (Q9UBN7 whole entry): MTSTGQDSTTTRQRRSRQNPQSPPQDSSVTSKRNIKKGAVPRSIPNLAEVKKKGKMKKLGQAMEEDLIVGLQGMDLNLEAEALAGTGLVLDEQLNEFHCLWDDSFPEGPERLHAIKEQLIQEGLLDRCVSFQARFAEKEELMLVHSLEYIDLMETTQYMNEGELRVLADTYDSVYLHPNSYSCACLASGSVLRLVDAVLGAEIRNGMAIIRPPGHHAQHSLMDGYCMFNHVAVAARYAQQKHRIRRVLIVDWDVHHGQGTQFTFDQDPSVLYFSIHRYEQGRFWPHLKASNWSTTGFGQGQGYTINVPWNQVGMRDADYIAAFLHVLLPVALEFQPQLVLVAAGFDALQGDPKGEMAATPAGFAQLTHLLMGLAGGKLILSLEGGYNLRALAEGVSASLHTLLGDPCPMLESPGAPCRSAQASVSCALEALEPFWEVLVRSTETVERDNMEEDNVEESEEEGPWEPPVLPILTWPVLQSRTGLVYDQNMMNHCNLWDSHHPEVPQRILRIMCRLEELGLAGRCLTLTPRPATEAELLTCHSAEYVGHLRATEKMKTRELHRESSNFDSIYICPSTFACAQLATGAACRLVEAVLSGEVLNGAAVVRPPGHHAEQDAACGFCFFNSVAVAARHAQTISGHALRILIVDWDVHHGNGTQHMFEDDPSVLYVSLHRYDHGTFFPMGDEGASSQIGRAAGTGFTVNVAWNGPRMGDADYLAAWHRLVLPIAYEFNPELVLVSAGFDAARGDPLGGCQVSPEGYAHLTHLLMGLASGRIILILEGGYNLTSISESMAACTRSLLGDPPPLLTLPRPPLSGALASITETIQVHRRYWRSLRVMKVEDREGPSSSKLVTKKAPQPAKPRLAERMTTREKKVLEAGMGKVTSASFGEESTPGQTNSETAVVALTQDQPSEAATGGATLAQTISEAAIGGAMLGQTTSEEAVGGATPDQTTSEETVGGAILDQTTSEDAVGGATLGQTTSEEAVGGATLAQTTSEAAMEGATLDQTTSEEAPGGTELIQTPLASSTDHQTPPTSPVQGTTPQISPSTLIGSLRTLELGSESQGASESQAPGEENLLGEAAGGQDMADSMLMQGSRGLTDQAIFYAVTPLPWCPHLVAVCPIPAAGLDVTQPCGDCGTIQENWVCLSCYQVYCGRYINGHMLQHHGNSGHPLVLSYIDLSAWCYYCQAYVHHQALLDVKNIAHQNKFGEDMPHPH

[5] = time hrs <=72, read-out: pGI50 (converted)

Histone deacetylase 1, sequence (Q13547 whole entry): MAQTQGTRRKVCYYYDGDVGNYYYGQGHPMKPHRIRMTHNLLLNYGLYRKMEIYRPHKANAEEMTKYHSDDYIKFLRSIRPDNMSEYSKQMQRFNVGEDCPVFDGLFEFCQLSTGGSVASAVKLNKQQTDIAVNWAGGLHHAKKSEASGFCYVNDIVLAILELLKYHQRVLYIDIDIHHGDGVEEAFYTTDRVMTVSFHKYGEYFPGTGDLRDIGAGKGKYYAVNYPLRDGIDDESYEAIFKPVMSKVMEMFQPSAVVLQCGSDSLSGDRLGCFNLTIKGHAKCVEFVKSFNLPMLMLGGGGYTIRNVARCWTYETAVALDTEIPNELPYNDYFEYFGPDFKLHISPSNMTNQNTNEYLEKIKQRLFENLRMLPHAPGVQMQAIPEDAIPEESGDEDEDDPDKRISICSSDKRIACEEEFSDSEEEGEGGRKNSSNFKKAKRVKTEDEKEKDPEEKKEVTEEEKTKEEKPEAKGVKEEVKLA
DNA (cytosine-5)-methyltransferase 1, sequence (P26358 whole entry): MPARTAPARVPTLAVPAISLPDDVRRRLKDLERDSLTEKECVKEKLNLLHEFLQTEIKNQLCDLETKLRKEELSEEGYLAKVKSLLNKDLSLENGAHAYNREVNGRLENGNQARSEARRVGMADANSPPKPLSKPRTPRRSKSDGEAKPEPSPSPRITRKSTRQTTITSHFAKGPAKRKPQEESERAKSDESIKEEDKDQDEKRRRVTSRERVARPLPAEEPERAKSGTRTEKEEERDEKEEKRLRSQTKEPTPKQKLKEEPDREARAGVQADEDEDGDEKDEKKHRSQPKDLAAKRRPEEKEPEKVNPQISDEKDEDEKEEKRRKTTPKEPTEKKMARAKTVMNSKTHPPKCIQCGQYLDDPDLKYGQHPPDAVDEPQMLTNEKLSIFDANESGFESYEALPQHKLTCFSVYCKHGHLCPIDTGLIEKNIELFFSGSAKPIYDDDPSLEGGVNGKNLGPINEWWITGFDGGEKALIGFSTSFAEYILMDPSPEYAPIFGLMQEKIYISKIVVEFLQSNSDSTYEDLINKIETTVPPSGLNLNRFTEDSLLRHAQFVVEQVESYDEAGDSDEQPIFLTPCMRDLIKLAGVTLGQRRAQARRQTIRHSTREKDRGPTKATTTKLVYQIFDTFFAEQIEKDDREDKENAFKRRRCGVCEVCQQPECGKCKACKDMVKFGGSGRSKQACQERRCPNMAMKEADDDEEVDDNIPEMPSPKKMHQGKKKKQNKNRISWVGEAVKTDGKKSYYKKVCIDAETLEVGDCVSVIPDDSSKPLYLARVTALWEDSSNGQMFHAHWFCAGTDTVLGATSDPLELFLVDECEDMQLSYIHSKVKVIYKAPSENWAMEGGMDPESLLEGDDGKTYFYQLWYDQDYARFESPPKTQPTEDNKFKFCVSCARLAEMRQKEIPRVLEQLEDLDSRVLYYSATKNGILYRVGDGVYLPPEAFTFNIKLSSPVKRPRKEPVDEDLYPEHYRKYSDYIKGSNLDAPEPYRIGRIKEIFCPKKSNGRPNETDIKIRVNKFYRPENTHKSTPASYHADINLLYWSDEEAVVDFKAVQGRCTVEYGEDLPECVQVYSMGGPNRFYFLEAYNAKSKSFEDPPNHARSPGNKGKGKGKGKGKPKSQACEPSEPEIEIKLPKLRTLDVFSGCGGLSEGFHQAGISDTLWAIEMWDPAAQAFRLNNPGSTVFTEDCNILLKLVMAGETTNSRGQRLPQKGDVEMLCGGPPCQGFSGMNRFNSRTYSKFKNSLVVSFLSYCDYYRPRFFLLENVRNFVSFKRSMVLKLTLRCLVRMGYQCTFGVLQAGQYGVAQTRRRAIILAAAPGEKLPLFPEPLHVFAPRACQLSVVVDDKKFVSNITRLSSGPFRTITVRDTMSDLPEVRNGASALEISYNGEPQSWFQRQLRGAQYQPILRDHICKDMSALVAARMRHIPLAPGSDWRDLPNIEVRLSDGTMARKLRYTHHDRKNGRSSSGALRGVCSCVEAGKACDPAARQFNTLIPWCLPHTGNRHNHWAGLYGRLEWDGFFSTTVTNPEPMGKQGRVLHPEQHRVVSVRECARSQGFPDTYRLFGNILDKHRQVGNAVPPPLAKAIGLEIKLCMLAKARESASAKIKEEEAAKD

Compound | IC50 [1] [µM] | Papp at 18 h [2] [nm/s] | IC50 (Histone deacetylase 1) [µM] | IC50 [3] [µM] | GI50 (MM1.S; time hrs <=72, read-out: GI50) [µM] | GI50 (MM1.S; [5]) [µM] | LC50 (THLE-2) [µM] | pLC50 (THLE-2) | IC50 [4] [µM]
COc1cc2c(NC3CCN(c4ccc(C(=O)NO)cc4)CC3)cc(-c3ccc(C)o3)nc2cc1OCCCN1CCCC1 | 0.691 | 0.14 | 0.415 | 0.025 | > 10 | > 10 | 6.656 | 5.18 | 0.133
COc1cc2c(NCc3ccc([C@H]4CC[C@@H](C(=O)NO)CC4)cc3)cc(-c3ccc(C)o3)nc2cc1OCCCN1CCCC1 | 1.43 |  | 0.115 | 1.92 |  |  |  |  | 0.351
COc1cc2c(NC3CCN(c4ncc(C(=O)NO)cn4)CC3)cc(C)nc2cc1OCCCN1CCCC1 | 2.04 | 0.75 | 0.017 | 0.034 | > 10 | > 10 | 33.25 | 4.48 | 0.118
COc1cc2nc(-c3ccc(C)o3)cc(N[C@H]3CC[C@@H](C(=O)NO)CC3)c2cc1OC | 2.66 |  | 0.396 | > 10 |  |  |  |  | 2.89
COc1cc2c(NCC3CCN(Cc4ccc(C(=O)NO)cc4)CC3)cc(-c3ccc(C)o3)nc2cc1OCCCN1CCCC1 | 0.167 |  | 0.524 | 0.046 | 3.57 | 3.55 | 3.89 | 5.41 | 0.053
O=C(CCCCCCC(=O)Nc1ccccc1)NO [VORINOSTAT] | > 10 |  |  | > 10 |  |  |  |  | 
COc1cc2c(NCC3CCC(c4ccc(C(=O)NO)cc4)CC3)cc(-c3ccc(C)o3)nc2cc1OCCCN1CCCC1 (stereo not drawn) | 2.76 |  | 0.034 | 3.1 |  |  |  |  | 0.122
COc1cc2c(NCC3CCN(c4ncc(C(=O)NO)cn4)CC3)cc(-c3ccc(C)o3)nc2cc1OCC1CCNCC1 | 1.14 | 0.25 | 0.006 | 2.07 | > 10 | > 10 | 19.7 | 4.71 | 0.351
COc1cc2nc(-c3ccc(C)o3)cc(NCC3CCN(Cc4ccc(C(=O)NO)cc4)CC3)c2cc1OC | 0.267 | 5.56 | 0.33 | > 10 | 0.217 | 0.219 | 0.204 | 6.69 | 0.084
COc1cc2nc(-c3ccc(C)o3)cc(NCC3CCN(Cc4ccc(C(=O)NO)s4)CC3)c2cc1OC | 0.323 | 4.01 | 0.303 | > 10 | 1.94 | 1.95 | 2.227 | 5.65 | 0.066
COc1cc2nc(-c3ccc(C)s3)cc(NCC3CCN(c4ncc(C(=O)NO)cn4)CC3)c2cc1OC | > 10 |  | 0.017 | > 10 |  |  |  |  | 1.26
COc1cc2nc(N3CCCCC3)cc(NCC3CCN(c4ncc(C(=O)NO)cn4)CC3)c2cc1OC | > 10 |  | 0.003 | > 10 |  |  |  |  | 0.234
COc1cc2c(NCC3CCN(c4ncc(C(=O)NO)cn4)CC3)cc(C)nc2cc1OCCCN1CCCC1 | 0.555 |  | 0.007 | 0.004 | > 10 | > 10 | > 100 | < 4 | 0.35
Cc1[nH]c2ccccc2c1CCNCc1ccc(/C=C/C(=O)NO)cc1 [PANOBINOSTAT] |  | 14.2 |  |  | 0.0089 | 0.00891 | 0.022 | 7.66 | 
COc1cc2nc(-c3ccc(C)o3)cc(NCC3CCN(c4ccc(C(=O)NO)cn4)CC3)c2cc1OC | 8.41 |  | 0.144 | > 10 |  |  |  |  | 0.465
COc1cc2c(NCc3ccc([C@H]4CC[C@H](C(=O)NO)CC4)cc3)cc(-c3ccc(C)o3)nc2cc1OCCCN1CCCC1 | 2.27 |  | 3.32 | 1.65 |  |  |  |  | 9.62
COc1cc2nc(C)cc(NCC3CCN(c4ncc(C(=O)NO)cn4)CC3)c2cc1OC | > 10 |  | 0.003 | 0.0072 |  |  |  |  | 0.253
COc1cc2nc(-c3ccc(C)o3)cc(N[C@H]3CC[C@H](C(=O)NO)CC3)c2cc1OC | 4.18 |  | > 4 | > 10 |  |  |  |  | > 20
COc1cc2nc(-c3ccccc3)cc(NCC3CCN(c4ncc(C(=O)NO)cn4)CC3)c2cc1OC | > 10 |  | 0.003 | > 10 |  |  |  |  | 0.23
COc1cc2nc(-c3ccc(C)o3)cc(NCc3ccc(C(=O)NO)cn3)c2cc1OC | > 10 |  | 0.087 | > 10 |  |  |  |  | 0.204
COc1cc2c(NC3CCN(Cc4ccc(C(=O)NO)cc4)CC3)cc(-c3ccc(C)o3)nc2cc1OCCCN1CCCC1 | 0.318 |  | 0.147 | 0.047 | 4.21 | 4.17 | 22.05 | 4.66 | 0.039
COc1cc2nc(-c3cc(C)oc3C)cc(NCC3CCN(c4ncc(C(=O)NO)cn4)CC3)c2cc1OC | > 10 |  | 0.005 | > 10 |  |  |  |  | 0.126
COc1cc2c(NCC3CCN(C4CCC(C(=O)NO)CC4)CC3)cc(-c3ccc(C)o3)nc2cc1OCCCN1CCCC1 (stereo not drawn) | 0.566 |  | > 20 | 0.038 |  |  |  |  | > 20
